What was measured:
[1] = Concentration which elicits cytotoxicity in 50% of uninfected human lymphocyte derived CEM cells; type: cell-based, CCRF-CEM; details: uninfected CCRF-CEM cells, read-out: TC50 (the source's name)
In short: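 Cytotoxicity measured in uninfected human lymphocyte-derived CEM cells by XTT protocol.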

[2] = target: Human immunodeficiency virus type 1 protease (Human immunodeficiency virus 1, UniProt Q72874); assay: Activity of potent nonpeptidic inhibitor against protease
In short: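 Incubated with 40 µM His-Lys-Ala-Arg-Val-Leu-(p-NO₂-Phe)-Glu-Ala-Nle-Ser-NH₂ in 1.0% DMSO, pH 6.2 MES buffer (DTT, NaCl, EDTA, PEG 8000) for 60 min at 37 °C, then TFA quench. Substrate and product separated by reverse-phase HPLC, read at 220 nm. % control = conversion with inhibitor / conversion without × 100; IC50 derived.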

[3] = system: Human immunodeficiency virus 1; assay: Effective concentration at which 50% of the HIV-IIIB-infected human lymphocyte-derived CEM cells protected from HIV-1 infection; details: Human immunodeficiency virus 1, CCRF-CEM

Cc1cc(SC2=C(O)OC(CCc3ccc(O)cc3)(C3CC3)CC2=O)c(C(C)(C)C)cc1NS(=O)(=O)c1ccccc1 (stereo not given)
CC50 [1]: 76000 nM
IC50 [2]: 3.6 nM
EC50 [3]: 2400 nM

Cc1cc(SC2=C(O)OC(CCc3ccc(O)cc3)(C(C)C)CC2=O)c(C(C)(C)C)cc1NS(=O)(=O)c1ccccn1 (stereo not given)
CC50 [1]: > 100000 nM
IC50 [2]: 2.6 nM
EC50 [3]: 4100 nM

Cc1cc(SC2=C(O)OC(CCc3ccc(O)cc3)(C3CCCCC3)CC2=O)c(C(C)(C)C)cc1OS(=O)(=O)c1ccccc1 (stereo not given)
CC50 [1]: 59000 nM
IC50 [2]: 131 nM
EC50 [3]: > 59000 nM

CCNS(=O)(=O)Oc1cc(C(C)(C)C)c(SC2=C(O)OC(CCc3ccc(N)cc3)(C(C)C)CC2=O)cc1C (stereo not given)
CC50 [1]: 83000 nM
EC50 [3]: 700 nM

Cc1cc(SC2=C(O)OC(CCc3ccc(O)cc3)(C(C)C)CC2=O)c(C(C)(C)C)cc1NS(=O)(=O)c1cccnc1 (stereo not given)
CC50 [1]: > 100000 nM
IC50 [2]: 2.6 nM
EC50 [3]: 5800 nM

Cc1cc(SC2=C(O)OC(C)(CCc3ccc(O)cc3)CC2=O)c(C(C)(C)C)cc1NS(=O)(=O)Cn1ccnc1 (stereo not given)
CC50 [1]: > 100000 nM
IC50 [2]: 1.9 nM
EC50 [3]: 58000 nM

Cc1cc(SC2=C(O)OC(CCc3ccccc3)(C(C)C)CC2=O)c(C(C)(C)C)cc1OS(=O)(=O)c1cccnc1 (stereo not given)
CC50 [1]: 65000 nM
IC50 [2]: 14 nM
EC50 [3]: 4600 nM

Cc1cc(SC2=C(O)OC(C)(CCc3ccc(O)cc3)CC2=O)c(C(C)(C)C)cc1N (stereo not given)
CC50 [1]: > 100000 nM
IC50 [2]: 13 nM
EC50 [3]: 3700 nM

Cc1cc(SC2=C(O)OC(CCc3ccc(O)cc3)(C(C)C)CC2=O)c(C(C)(C)C)cc1OS(=O)(=O)N(C)C (stereo not given)
CC50 [1]: 70000 nM

Cc1cc(SC2=C(O)OC(C)(CCc3ccc(O)cc3)CC2=O)c(C(C)(C)C)cc1OS(=O)(=O)c1ccccc1 (stereo not given)
CC50 [1]: 82000 nM
IC50 [2]: 9.8 nM
EC50 [3]: 12000 nM

Cc1cc(SC2=C(O)OC(CCc3ccc(N)cc3)(C(C)C)CC2=O)c(C(C)(C)C)cc1OS(=O)(=O)N(C)C (stereo not given)
CC50 [1]: 64000 nM
EC50 [3]: 800 nM

CCNS(=O)(=O)Oc1cc(C(C)(C)C)c(SC2=C(O)OC(CCc3ccc(O)cc3)(C(C)C)CC2=O)cc1C (stereo not given)
CC50 [1]: > 100000 nM
EC50 [3]: 1000 nM

Cc1cc(SC2=C(O)OC(CCc3ccc(O)cc3)(C(C)C)CC2=O)c(C(C)(C)C)cc1NS(=O)(=O)c1ccc(F)cc1 (stereo not given)
CC50 [1]: 66000 nM
IC50 [2]: 4.1 nM
EC50 [3]: 1800 nM

Cc1cc(SC2=C(O)OC(CCc3ccc(O)cc3)(C(C)C)CC2=O)c(C(C)(C)C)cc1OS(=O)(=O)c1ccccc1 (stereo not given)
CC50 [1]: 66000 nM
IC50 [2]: 10.4 nM
EC50 [3]: 1600 nM

Cc1cc(SC2=C(O)OC(CCc3ccc(O)cc3)(C3CCCCC3)CC2=O)c(C(C)(C)C)cc1OS(=O)(=O)c1ccc(C#N)cc1 (stereo not given)
CC50 [1]: 29000 nM
IC50 [2]: 21 nM
EC50 [3]: 2600 nM

Cc1cc(SC2=C(O)OC(CCc3ccc(O)cc3)(C(C)C)CC2=O)c(C(C)(C)C)cc1NS(=O)(=O)N(C)C (stereo not given)
CC50 [1]: > 100000 nM
IC50 [2]: 3.6 nM
EC50 [3]: 1700 nM

Cc1cc(SC2=C(O)OC(CCc3ccccc3)(C(C)C)CC2=O)c(C(C)(C)C)cc1NS(=O)(=O)c1cccs1 (stereo not given)
CC50 [1]: 61000 nM
IC50 [2]: 3.6 nM
EC50 [3]: 2100 nM

Cc1cc(SC2=C(O)OC(C)(CCc3ccc(O)cc3)CC2=O)c(C(C)(C)C)cc1NS(=O)(=O)c1ccc(F)cc1 (stereo not given)
CC50 [1]: 93000 nM
IC50 [2]: 3.7 nM
EC50 [3]: 5600 nM

Cc1cc(SC2=C(O)OC(CCc3ccc(O)cc3)(C(C)C)CC2=O)c(C(C)(C)C)cc1NS(=O)(=O)c1cccs1 (stereo not given)
CC50 [1]: > 100000 nM
IC50 [2]: 8.7 nM
EC50 [3]: 1800 nM

Cc1cc(SC2=C(O)OC(CCc3ccccc3)(C(C)C)CC2=O)c(C(C)(C)C)cc1NS(=O)(=O)c1cccnc1 (stereo not given)
CC50 [1]: 76000 nM
IC50 [2]: 3.5 nM
EC50 [3]: 1600 nM

Cc1cc(SC2=C(O)OC(CCc3ccc(O)cc3)(C(C)C)CC2=O)c(C(C)(C)C)cc1OS(=O)(=O)c1ccc(F)cc1 (stereo not given)
CC50 [1]: 66000 nM
IC50 [2]: 9.6 nM
EC50 [3]: 800 nM

CCNS(=O)(=O)Nc1cc(C(C)(C)C)c(SC2=C(O)OC(CCc3ccc(O)cc3)(C(C)C)CC2=O)cc1C (stereo not given)
CC50 [1]: > 100000 nM
IC50 [2]: 1.7 nM
EC50 [3]: 3300 nM

Cc1cc(SC2=C(O)OC(CCc3ccccc3)(C(C)C)CC2=O)c(C(C)(C)C)cc1N (stereo not given)
CC50 [1]: 69000 nM
IC50 [2]: 3.6 nM
EC50 [3]: 1900 nM

Cc1cc(SC2=C(O)OC(C)(CCc3ccc(O)cc3)CC2=O)c(C(C)(C)C)cc1OS(=O)(=O)c1ccc(F)cc1 (stereo not given)
CC50 [1]: 100000 nM
IC50 [2]: 16.9 nM
EC50 [3]: 6300 nM

Cc1cc(SC2=C(O)OC(CCc3ccc(N)cc3)(C(C)C)CC2=O)c(C(C)(C)C)cc1OS(=O)(=O)c1cccs1 (stereo not given)
CC50 [1]: 66000 nM
IC50 [2]: 18.5 nM
EC50 [3]: 6000 nM

Cc1cc(SC2=C(O)OC(CCc3ccc(N)cc3)(C(C)C)CC2=O)c(C(C)(C)C)cc1OS(=O)(=O)c1ccc(C#N)cc1 (stereo not given)
CC50 [1]: 53000 nM
IC50 [2]: 1.3 nM
EC50 [3]: 400 nM

Cc1cc(SC2=C(O)OC(CCc3ccccc3)(C(C)C)CC2=O)c(C(C)(C)C)cc1OS(=O)(=O)c1ccccn1 (stereo not given)
CC50 [1]: 65000 nM
IC50 [2]: 6.7 nM
EC50 [3]: 1400 nM

Cc1cc(SC2=C(O)OC(C)(CCc3ccc(O)cc3)CC2=O)c(C(C)(C)C)cc1NS(=O)(=O)c1ccc(Cl)cc1 (stereo not given)
CC50 [1]: 71000 nM
IC50 [2]: 3.5 nM
EC50 [3]: 3900 nM

Cc1cc(SC2=C(O)OC(C)(CCc3ccc(O)cc3)CC2=O)c(C(C)(C)C)cc1NS(C)(=O)=O (stereo not given)
CC50 [1]: > 100000 nM
IC50 [2]: 9.7 nM
EC50 [3]: 19000 nM

Cc1cc(SC2=C(O)OC(CCc3ccc(N)cc3)(C(C)C)CC2=O)c(C(C)(C)C)cc1OS(=O)(=O)c1cccnc1 (stereo not given)
CC50 [1]: 66000 nM
IC50 [2]: 4.1 nM
EC50 [3]: 2200 nM

Cc1cc(SC2=C(O)OC(C)(CCc3ccc(O)cc3)CC2=O)c(C(C)(C)C)cc1NS(=O)(=O)c1ccccc1 (stereo not given)
CC50 [1]: > 100000 nM
IC50 [2]: 1.5 nM
EC50 [3]: 5200 nM

CC(=O)Nc1ccc(S(=O)(=O)Nc2cc(C(C)(C)C)c(SC3=C(O)OC(C)(CCc4ccc(O)cc4)CC3=O)cc2C)cc1 (stereo not given)
CC50 [1]: > 100000 nM
EC50 [3]: 55000 nM

Cc1cc(SC2=C(O)OC(CCc3ccc(O)cc3)(C(C)C)CC2=O)c(C(C)(C)C)cc1OS(=O)(=O)c1ccccn1 (stereo not given)
CC50 [1]: 84000 nM
IC50 [2]: 5 nM
EC50 [3]: 700 nM

Cc1cc(SC2=C(O)OC(C)(CCc3ccc(O)cc3)CC2=O)c(C(C)(C)C)cc1NS(=O)(=O)c1ccc(-c2cccs2)cc1 (stereo not given)
CC50 [1]: > 100000 nM
IC50 [2]: 6.3 nM
EC50 [3]: 5600 nM

Cc1cc(SC2=C(O)OC(C)(CCc3ccc(O)cc3)CC2=O)c(C(C)(C)C)cc1NS(=O)(=O)c1ccc(C(F)(F)F)cc1 (stereo not given)
CC50 [1]: 79000 nM
IC50 [2]: 12.3 nM
EC50 [3]: 3500 nM

Cc1cc(SC2=C(O)OC(C)(CCc3ccc(O)cc3)CC2=O)c(C(C)(C)C)cc1NS(=O)(=O)c1ccc(C#N)cc1 (stereo not given)
CC50 [1]: > 100000 nM
IC50 [2]: 2.1 nM
EC50 [3]: 5000 nM

Cc1cc(SC2=C(O)OC(CCc3ccccc3)(C(C)C)CC2=O)c(C(C)(C)C)cc1OS(=O)(=O)Cn1ccnc1 (stereo not given)
CC50 [1]: 66000 nM
IC50 [2]: 3 nM
EC50 [3]: 1100 nM

Cc1cc(SC2=C(O)OC(CCc3ccccc3)(C(C)C)CC2=O)c(C(C)(C)C)cc1NS(=O)(=O)Cn1ccnc1 (stereo not given)
CC50 [1]: > 100000 nM
IC50 [2]: 1.9 nM
EC50 [3]: 4200 nM

Cc1cc(SC2=C(O)OC(CCc3ccc(O)cc3)(C3CCCCC3)CC2=O)c(C(C)(C)C)cc1OS(=O)(=O)c1ccc(F)cc1 (stereo not given)
CC50 [1]: 66000 nM
IC50 [2]: 29 nM
EC50 [3]: 9500 nM

Cc1cc(SC2=C(O)OC(CCc3ccc(O)cc3)(C(C)C)CC2=O)c(C(C)(C)C)cc1NS(=O)(=O)c1ccc(Cl)cc1 (stereo not given)
CC50 [1]: 66000 nM
IC50 [2]: 5.3 nM
EC50 [3]: 1600 nM

CCNS(=O)(=O)Nc1cc(C(C)(C)C)c(SC2=C(O)OC(CCc3ccccc3)(C(C)C)CC2=O)cc1C (stereo not given)
CC50 [1]: 77000 nM
IC50 [2]: 3.3 nM
EC50 [3]: 1200 nM

Cc1cc(SC2=C(O)OC(CCc3ccc(O)cc3)(C(C)C)CC2=O)c(C(C)(C)C)cc1NS(C)(=O)=O (stereo not given)
CC50 [1]: > 100000 nM
IC50 [2]: 4 nM
EC50 [3]: 5300 nM

Cc1cc(SC2=C(O)OC(CCc3ccc(O)cc3)(C3CCCC3)CC2=O)c(C(C)(C)C)cc1NS(=O)(=O)c1ccccc1 (stereo not given)
CC50 [1]: 67000 nM
IC50 [2]: 8.6 nM
EC50 [3]: 2500 nM

Cc1cc(SC2=C(O)OC(CCc3ccc(O)cc3)(C(C)C)CC2=O)c(C(C)(C)C)cc1N (stereo not given)
CC50 [1]: 92000 nM
EC50 [3]: 1000 nM

From ChEMBL document CHEMBL1132961 (J Med Chem, 2000)
